Experimental data from ChEMBL document CHEMBL1122234, “Oxidation of uric acid. 4. Synthesis, structure, and diabetogenic action of 5-imino-2,4,6(1H,3H,5H)-pyrimidinetrione salts and their alloxan-like covalent adducts” (1983).
Activity calls are given as the source filed them. No cut-off for these calls is given here.

Assays:
Rattus norvegicus [1] = test: Diabetogenic activity in Lewis strain of albino rats after iv administration; assay type: functional
In short: (§1)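 Male Lewis rats (200-230 g), 24 per dose level, fasted 12 h, then dosed by tail-vein iv injection, or ip as a saline suspension when poorly soluble. A rat counted as diabetic if glucosuria (>1%) appeared within 24 h and persisted 5 days. Blood sugar and islet histology were also observed. The dose making 50% of animals diabetic (ED50, mmol/kg) was estimated graphically.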

[2] = Relative potency compared to that of Alloxan in albino rats.; assay type: functional
[3] = Relative potency compared to that of streptozotocin in albino rats.; assay type: functional
Rattus norvegicus [4] = test: Diabetogenic activity in Lewis strain of albino rats after ip administration; assay type: functional; in short: as §1
Rattus norvegicus [5] = test: Diabetogenic activity in Lewis strain of albino rats after iv administration; Inactive nondiabetogenic at the dose 2 g/kg ip; inactive; assay type: functional, organism-based; in short: as §1
[6] = Relative potency compared to that of Alloxan in albino rats; Inactive nondiabetogenic at the dose 2 g/kg ip; inactive; assay type: functional
[7] = Relative potency compared to that of streptozotocin in albino rats; Inactive nondiabetogenic at the dose 2 g/kg ip; inactive; assay type: functional
[8] = Rattus norvegicus, iv, read-out: ED50

Row | Compound | ED50 (Rattus norvegicus [1]; [8]) [µmol/kg] | Relative potency [2] | Relative potency [3] | ED50 (Rattus norvegicus [1]) [µmol/kg] | ED50 (Rattus norvegicus [4]) [µmol/kg] | ED50 (Rattus norvegicus [5]) | Relative potency [6] | Relative potency [7]
1 | Br.N=C1C(=O)NC(=O)NC1=O | 160 | 1.9 | 0.9 | – | – | – | – | –
2 | Br.NC1(O)C(=O)NC(=O)NC1=O | 150 | 2.1 | 1 | – | – | – | – | –
3 | Cl.NC1(O)C(=O)NC(=O)NC1=O | – | 2.2 | 1.1 | 140 | – | – | – | –
4 | CN(N=O)C(=O)N[C@@H](C=O)[C@@H](O)[C@H](O)[C@H](O)CO [STREPTOZOCIN] | 150 | 2.1 | 1 | – | – | – | – | –
5 | NC(=O)NC1(O)C(=O)NC(=O)NC1=O | 150 | 2.1 | 1 | – | – | – | – | –
6 | O=C1NC(=O)C(O)(O)C(=O)N1 | 310 | 1 | 0.5 | – | 1120 | – | – | –
7 | Cl.N=C1C(=O)NC(=O)NC1=O | – | 2.2 | 1.1 | 140 | – | – | – | –
8 | NC(=O)NC1(N)C(=O)NC(=O)NC1=O | – | – | – | – | – | inactive | inactive | inactive
9 | O=C1NC(=O)C2(O)NC(=O)NC2(O)N1 (configuration not stated) | – | 1.1 | – | – | 1060 | – | – | –
